Calls of active or inactive are those of the source. No cut-off for these calls is given here. Numbered stars: 1 amine (or outer) side, 2 acyl side, 3 side chain; on linkers, the order of the positions; unused ones are H or OH. Square brackets hold non-standard residues; d marks the D form. Peptide text beside a SMILES is read from it. * marks the point of attachment. X1 = CCC(=O)C[C@@H](O)C[C@@H](C)C[C@H](N[*:1])C(=O)[*:2]; X4 = CCCC[C@@H](O)C[C@@H](C)C[C@H](N[*:1])C(=O)[*:2]; X3 = CCC(=O)CCC[C@@H](C)C[C@H](N[*:1])C(=O)[*:2]; Hexenoyl(2E,4S-Me) = CC[C@H](C)/C=C/C(=O)*; Leu(3R-OH) = CC(C)[C@@H](O)[C@H](N)C(=O)O; NH((S)CH(Me)CH2NMe2) = C[C@@H](CN(C)C)N*; Pro(4S-Me) = C[C@@H]1CN[C@H](C(=O)O)C1; NH((S)CH(CH3)CH2NHMe) = CNC[C@H](C)N*; Aib = CC(C)(N)C(=O)O; βAla = NCCC(=O)O
What was measured:
[1] = test system: MDA-MB-453; test: Antiproliferative activity against human MDA-MB-453 cells at 1 to 100 nM incubated for 48 hrs by sulforhodamine B assay; assay type: functional, cell-based
Method in brief: (§1)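 IMEM with 5% FBS and 0.3% gentamicin; cells used within 4 months of thaw. After seeding at set densities and adhering, cells got compound or DMSO vehicle for 48 h, then were fixed and SRB-stained, with A560 read. GI50 (50% proliferation inhibition vs vehicle) came from non-linear regression of concentration-response curves; three independent experiments, each in triplicate.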

[2] = test system: SUM185PE; test: Antiproliferative activity against human SUM185PE cells at 1 to 100 nM incubated for 48 hrs by sulforhodamine B assay; assay type: functional, cell-based; method in brief: as §1
[3] = test system: HCC1937; test: Antiproliferative activity against human HCC1937 cells up to 100 nM incubated for 48 hrs by sulforhodamine B assay; assay type: functional, cell-based
Method in brief: (§2)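 Cells (RPMI-1640 with 5% FBS, 0.5% gentamicin; used within 4 months of thaw) were seeded at set densities, allowed to adhere, then treated 48 h with compound or DMSO vehicle. Cells were fixed and SRB-stained, with absorbance read at 560 nm. GI50 vs vehicle was taken by non-linear regression; three independent experiments, each in triplicate.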

[4] = test system: HCC1806; test: Antiproliferative activity against human HCC1806 cells up to 100 nM incubated for 48 hrs by sulforhodamine B assay; assay type: functional, cell-based; method in brief: as §2
[5] = test system: BT-549; test: Antiproliferative activity against human BT549 cells up to 100 nM incubated for 48 hrs by sulforhodamine B assay; assay type: functional, cell-based; method in brief: as §2
[6] = test system: MDA-MB-231; test: Antiproliferative activity against human MDA-MB-231 cells up to 100 nM incubated for 48 hrs by sulforhodamine B assay; assay type: functional, cell-based; method in brief: as §1
[7] = test system: HCC1937; test: Antiproliferative activity against human HCC1937 cells at >1 uM incubated for 48 hrs by sulforhodamine B assay; assay type: functional, cell-based; method in brief: as §2
[8] = test system: MDA-MB-453; test: Antiproliferative activity against human MDA-MB-453 cells at > 1 uM incubated for 48 hrs by sulforhodamine B assay; assay type: functional, cell-based; method in brief: as §1
[9] = test system: HCC1806; test: Antiproliferative activity against human HCC1806 cells at >1 uM incubated for 48 hrs by sulforhodamine B assay; assay type: functional, cell-based; method in brief: as §2
[10] = test system: MDA-MB-231; test: Antiproliferative activity against human MDA-MB-231 cells at > 1 uM incubated for 48 hrs by sulforhodamine B assay; assay type: functional, cell-based; method in brief: as §1
[11] = test system: BT-549; test: Antiproliferative activity against human BT549 cells at >1 uM incubated for 48 hrs by sulforhodamine B assay; assay type: functional, cell-based; method in brief: as §2
[12] = test system: MDA-MB-231; test: Antiproliferative activity against human MDA-MB-231 cells incubated for 48 hrs by sulforhodamine B assay; assay type: functional; conditions: MDA-MB-231, 48 h; method in brief: as §1

## CCC(=O)C[C@@H](O)C[C@@H](C)C[C@H](NC(=O)[C@@H]1C[C@H](C)CN1C(=O)/C=C/[C@@H](C)CC)C(=O)N[C@H](C(=O)NC(C)(C)C(=O)N[C@@H](CC(C)C)C(=O)N[C@@H](CC(C)C)C(=O)NC(C)(C)C(=O)NC(C)(C)C(=O)NCCC(=O)N[C@@H](C)CN(C)C)[C@H](O)C(C)C ({Hexenoyl(2E,4S-Me)}-[Pro(4S-Me)][X1][Leu(3R-OH)][Aib]LL[Aib][Aib][βAla]-{NH((S)CH(Me)CH2NMe2)})
[1]
  Activity: Active
[2]
  Activity: Active
[3]
  Activity: inactive
[4]
  Activity: inactive
[5]
  Activity: inactive
[6]
  Activity: inactive
[7]
  Activity: Active
[8]
  Activity: Active
[9]
  Activity: Active
[10]
  Activity: Active
[11]
  Activity: Active

## CCC(=O)CCC[C@@H](C)C[C@H](NC(=O)[C@@H]1C[C@H](C)CN1C(=O)/C=C/[C@@H](C)CC)C(=O)N[C@H](C(=O)NC(C)(C)C(=O)N[C@@H](CC(C)C)C(=O)N[C@@H](CC(C)C)C(=O)NC(C)(C)C(=O)NC(C)(C)C(=O)NCCC(=O)N[C@@H](C)CNC)[C@H](O)C(C)C ({Hexenoyl(2E,4S-Me)}-[Pro(4S-Me)][X3][Leu(3R-OH)][Aib]LL[Aib][Aib][βAla]-{NH((S)CH(CH3)CH2NHMe)})
[1]
  Activity: Active
[2]
  Activity: Active
[3]
  Activity: inactive
[4]
  Activity: inactive
[5]
  Activity: inactive
[6]
  Activity: inactive
[7]
  Activity: Active
[12]
  GI50: > 100 nM
[8]
  Activity: Active
[9]
  Activity: Active
[10]
  Activity: Active
[11]
  Activity: Active

## CCC(=O)CCC[C@@H](C)C[C@H](NC(=O)[C@@H]1C[C@H](C)CN1C(=O)/C=C/[C@@H](C)CC)C(=O)N[C@H](C(=O)NC(C)(C)C(=O)N[C@@H](CC(C)C)C(=O)N[C@@H](CC(C)C)C(=O)NC(C)(C)C(=O)NC(C)(C)C(=O)NCCC(=O)N[C@@H](C)CN(C)C)[C@H](O)C(C)C ({Hexenoyl(2E,4S-Me)}-[Pro(4S-Me)][X3][Leu(3R-OH)][Aib]LL[Aib][Aib][βAla]-{NH((S)CH(Me)CH2NMe2)})
[1]
  Activity: Active
[2]
  Activity: Active
[3]
  Activity: inactive
[4]
  Activity: inactive
[5]
  Activity: inactive
[6]
  Activity: inactive
[7]
  Activity: Active
[12]
  GI50: > 100 nM
[8]
  Activity: Active
[9]
  Activity: Active
[10]
  Activity: Active
[11]
  Activity: Active

## CCCC[C@@H](O)C[C@@H](C)C[C@H](NC(=O)[C@@H]1C[C@H](C)CN1C(=O)/C=C/[C@@H](C)CC)C(=O)N[C@H](C(=O)NC(C)(C)C(=O)N[C@@H](CC(C)C)C(=O)N[C@@H](CC(C)C)C(=O)NC(C)(C)C(=O)NC(C)(C)C(=O)NCCC(=O)N[C@@H](C)CNC)[C@H](O)C(C)C ({Hexenoyl(2E,4S-Me)}-[Pro(4S-Me)][X4][Leu(3R-OH)][Aib]LL[Aib][Aib][βAla]-{NH((S)CH(CH3)CH2NHMe)})
[1]
  Activity: Active
[2]
  Activity: Active
[3]
  Activity: inactive
[4]
  Activity: inactive
[5]
  Activity: inactive
[6]
  Activity: inactive
[7]
  Activity: Active
[12]
  GI50: > 100 nM
[8]
  Activity: Active
[9]
  Activity: Active
[10]
  Activity: Active
[11]
  Activity: Active

From ChEMBL document CHEMBL4622886, “Leucinostatins from Ophiocordyceps spp. and Purpureocillium spp. Demonstrate Selective Antiproliferative Effects in Cells Representing the Luminal Androgen Receptor Subtype of Triple Negative Breast Cancer” (2020)
